Published values collected from several papers.
Compare with care: the assays were run in different laboratories.
Target: Serine/threonine-protein kinase PLK2 (PLK2, Homo sapiens, UniProt Q9NYY3)

COc1ncccc1-c1cnn2ccc(N3CCN(C(=O)OC(C)C)CC3)nc12
remaining binding (binding; competition with immobilised ligand; 1 µM): 96%

O=c1[nH]c2ccccc2n1C1CCN(Cc2ccc(-c3[nH]c4cc5ncnc5cc4nc3-c3ccccc3)cc2)CC1
remaining signal (cell-free assay; 0.5 µM): 95.5%

Cn1cc(-c2cccc(N3CCc4c(sc5c4CC(C)(C)C5)C3=O)c2CO)cc(Nc2ccncn2)c1=O
inhibition (enzyme activity; inhibitor; 1 µM): 21%

Cn1cncc1[C@@](O)(COc1ccc(C#N)cc1-c1ccc(OC(F)(F)F)cc1)c1ccc(C#N)cc1
remaining binding (cell-free assay; competition with immobilised ligand; 1 µM): 86%

CC(C)(C)c1cc(C=C(C#N)C#N)cc(Br)c1O
remaining activity (enzyme activity; inhibitor; 0.5 µM): 92.6%

Cc1nn(C)cc1-c1nc2c(N3CCN(Cc4ccc(Cl)cc4)CC3)c(Cl)cnc2[nH]1
remaining binding (binding; competition with immobilised ligand; 1 µM): 93%

N#CC1(c2ccccn2)CCN(Cc2cc(C(=O)O)c(=O)n3ccccc23)CC1
remaining binding (cell-free assay; competition with immobilised ligand; 1 µM): 80%

Cn1cc(-c2cc(F)cc(N3CCn4c(cc5c4CCCC5)C3=O)c2CO)cc(Nc2ccc(N3CCN(C4COC4)CC3)cn2)c1=O
inhibition (enzyme activity; inhibitor; 0.1 µM): 18%

Nc1ncc(-c2nc(N3CCOCC3)nc(N3CCOCC3)n2)c(C(F)F)n1
remaining binding (binding; competition with immobilised ligand; 10 µM): 73%
